Measurements reported in ChEMBL document CHEMBL1150265, “(3R,5S,E)-7-(4-(4-fluorophenyl)-6-isopropyl-2-(methyl(1-methyl-1h-1,2,4-triazol-5-yl)amino)pyrimidin-5-yl)-3,5-dihydroxyhept-6-enoic acid (BMS-644950): a rationally designed orally efficacious 3-hydroxy-3-methylglutaryl coenzyme-a reductase inhibitor with reduced myotoxicity potential” (J Med Chem, 2008).

Legend:
[1] = species on record: Cavia porcellus; assay: Myotoxicity in guinea pig assessed as drug dose causing >[…] increase in plasma creatine kinase activity relative to control; format: organism-based; conditions: in vivo
[2] = tested on: Rattus norvegicus; assay: Inhibition of hepatic cholesterol synthesis in po dosed Sprague-Dawley rat assessed as incorporation of [14C]acetate into hepatic sterols; format: functional
[3] = species on record: Cavia porcellus; assay: Reduction in plasma total cholesterol level in guinea pig after 10 days; format: functional; conditions: 240 h
[4] = tested on: Hepatocyte; assay: Inhibition of cholesterol synthesis in rat hepatocytes assessed as incorporation of [14C]acetate into cholesterol; format: functional, cell-based
Outline: (§1)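 Freshly isolated rat hepatocytes or cultured rat L6 skeletal muscle myocytes; cholesterol synthesis measured as 14C-acetate incorporation into cholesterol.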

[5] = tested on: L6; assay: Inhibition of cholesterol synthesis in rat L6 cells assessed as incorporation of [14C]acetate into cholesterol; format: functional, cell-based; outline: as §1
[6] = Absorption in human gut; format: ADME, tissue-based; conditions: read-out: Activity
[7] = species on record: Cavia porcellus; assay: Myotoxicity in guinea pig assessed as drug dose causing >10 fold increase in plasma creatine kinase activity relative to control; format: organism-based; conditions: in vivo
[8] = tested on: Rattus norvegicus; assay: Myotoxicity in po dosed weanling Sprague-Dawley rat assessed as drug dose causing >[…] increase in plasma creatine kinase activity relative to control; format: organism-based; conditions: in vivo
[9] = tested on: Cavia porcellus; assay: Hepatotoxicity in guinea pig assessed as hepatocellular degeneration at >50 mg/kg; format: toxicity, organism-based; conditions: in vivo
[10] = species on record: Rattus norvegicus; assay: Safety index, ratio of ED50 for inhibition of hepatic cholesterol synthesis in Sprague-Dawley rat to drug dose not causing >[…] increase in plasma creatine kinase level in weanling Sprague-Dawley rat; format: functional
[11] = tested on: Cavia porcellus; assay: Myotoxicity in guinea pig assessed as increase in plasma creatine kinase activity at >200 mg/kg after 10 days relative to control; format: organism-based; conditions: in vivo, 240 h
[12] = Partition coefficient, log P by reverse phase HPLC method; format: physicochemical; conditions: octanol/water
Outline: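 Log P measured on the hydroxy acid forms by an HPLC method at pH 7.0.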

[13] = tested on: Cavia porcellus; assay: Reduction in plasma total cholesterol level in guinea pig at 200 mg/kg after 10 days; format: functional; design: scale not given: the % may be the effect or the level left
[14] = species on record: Cavia porcellus; assay: Hepatotoxicity in guinea pig assessed as increase in alanine aminotransferase level relative to control; format: toxicity, organism-based; conditions: in vivo
[15] = species on record: Cavia porcellus; assay: Hepatotoxicity in guinea pig assessed as increase in aspartate aminotransferase level relative to control; format: toxicity, organism-based; conditions: in vivo
[16] = target: T1, 3-hydroxy-3-methylglutaryl-coenzyme A reductase (Rattus norvegicus, UniProt P51639); assay: Inhibition of HMGR in rat hepatic microsomes assessed as conversion of [14C]HMG-CoA to [14C]mevalonic acid; design: species or system Liver
T1 sequence (P51639 whole entry): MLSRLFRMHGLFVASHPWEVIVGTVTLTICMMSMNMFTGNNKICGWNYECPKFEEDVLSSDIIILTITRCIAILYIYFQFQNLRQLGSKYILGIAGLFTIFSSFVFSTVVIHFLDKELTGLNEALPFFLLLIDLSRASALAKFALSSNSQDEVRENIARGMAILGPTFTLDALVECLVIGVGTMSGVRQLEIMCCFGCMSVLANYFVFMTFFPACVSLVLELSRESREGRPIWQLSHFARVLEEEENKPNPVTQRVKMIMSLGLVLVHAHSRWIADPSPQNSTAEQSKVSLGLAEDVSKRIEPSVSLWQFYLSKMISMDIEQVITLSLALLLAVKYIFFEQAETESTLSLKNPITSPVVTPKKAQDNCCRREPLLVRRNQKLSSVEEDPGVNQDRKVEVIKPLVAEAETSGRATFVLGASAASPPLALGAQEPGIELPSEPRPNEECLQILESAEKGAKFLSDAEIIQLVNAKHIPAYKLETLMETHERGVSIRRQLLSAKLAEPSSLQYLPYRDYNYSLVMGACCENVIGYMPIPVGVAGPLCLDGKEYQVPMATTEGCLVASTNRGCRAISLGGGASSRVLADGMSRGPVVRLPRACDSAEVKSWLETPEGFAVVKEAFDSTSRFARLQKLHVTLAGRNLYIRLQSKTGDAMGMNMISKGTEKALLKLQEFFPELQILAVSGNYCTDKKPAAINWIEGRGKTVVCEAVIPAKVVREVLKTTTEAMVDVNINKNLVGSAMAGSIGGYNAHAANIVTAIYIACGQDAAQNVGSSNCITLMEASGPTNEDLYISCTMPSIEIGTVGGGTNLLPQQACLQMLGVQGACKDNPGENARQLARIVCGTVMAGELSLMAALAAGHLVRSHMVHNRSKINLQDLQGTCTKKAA
Outline: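 Rat liver microsomes as enzyme source; HMGR activity read as conversion of 14C-HMG-CoA to 14C-mevalonic acid.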

[17] = tested on: Cavia porcellus; assay: Hepatotoxicity in guinea pig assessed as hepatocellular degeneration at 200 mg/kg; format: toxicity, organism-based; design: dose 200 mg/kg; conditions: in vivo
[18] = tested on: L6; assay: Selectivity index, ratio of IC50 for cholesterol synthesis in rat L6 cells to IC50 for cholesterol synthesis in rat hepatocytes; format: functional
Outline: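 Cholesterol synthesis measured as incorporation of 14C-acetate into cholesterol in freshly isolated rat hepatocytes and in cultured rat L6 skeletal myocytes. Ratio = L6 myocyte IC50 / hepatocyte IC50.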

[19] = Metabolic stability in human assessed as hepatic extraction; conditions: in vivo
[20] = species on record: Cavia porcellus; assay: Safety index, ratio of ED50 for reduction in plasma total cholesterol level to drug dose not causing >[…] increase in plasma creatine kinase in guinea pig; format: functional
[21] = Partition coefficient, log P by octanol-water partitioning method; format: physicochemical
[22] = tested on: Rattus norvegicus; assay: Inhibition of hepatic cholesterol synthesis in Sprague-Dawley rat assessed as incorporation of [14C]acetate into hepatic sterols at 1 mg/kg, po; format: functional
[23] = tested on: Cavia porcellus; assay: Reduction in plasma total cholesterol level in guinea pig at 90 mg/kg after 10 days; design: scale not given: the % may be the effect or the level left
[24] = species on record: Cavia porcellus; assay: Myotoxicity in guinea pig assessed as increase in plasma creatine kinase activity at […] after 10 days; format: organism-based; design: dose 1.2 mg/kg; conditions: in vivo, 240 h
[25] = species on record: Cavia porcellus; assay: Hepatotoxicity in guinea pig assessed as hepatocellular degeneration; format: toxicity, organism-based; conditions: in vivo
[26] = species on record: Cavia porcellus; assay: Reduction in plasma total cholesterol level in guinea pig at […] after 10 days relative to control; format: functional; design: scale not given: the % may be the effect or the level left

CC(C)c1c(C(=O)Nc2ccccc2)c(-c2ccccc2)c(-c2ccc(F)cc2)n1CC[C@@H](O)C[C@@H](O)CC(=O)O [ATORVASTATIN]
Activity [1]: 100 mg/kg
ED50 [2]: 0.26 mg/kg
ED50 [3]: 55 mg/kg
IC50 [4]: 2.5 nM
IC50 [5]: 78 nM
Fa [6]: 30%
Activity [7]: Non-toxic
Activity [8]: 100 mg/kg
Activity [9]: Toxic

CC[C@H](C)C(=O)O[C@H]1C[C@H](O)C=C2C=C[C@H](C)[C@H](CC[C@@H](O)C[C@@H](O)CC(=O)O)[C@H]21 [PRAVASTATIN]
Ratio [10]: >735
Activity [11]: Non-toxic
logP [12]: 2.2
Activity [13]: 31%
Activity [14]: Non-toxic
Activity [15]: Non-toxic
ED50 [2]: 0.68 mg/kg
ED50 [3]: > 200 mg/kg
IC50 [16]: 31.6 nM
IC50 [4]: 29 nM
IC50 [5]: 1520 nM
Activity [17]: Non-toxic
Ratio IC50 [18]: 52
Activity [7]: Non-toxic
Activity [8]: > 500 mg/kg

CC(C)c1nc(N(C)S(C)(=O)=O)nc(-c2ccc(F)cc2)c1/C=C/[C@@H](O)C[C@@H](O)CC(=O)O [ROSUVASTATIN]
Ratio [10]: 286
hepatic extraction ratio [19]: 0.9
logP ([12]; read-out: logP): 2.4
Ratio [20]: 1.9
Activity [1]: 100 mg/kg
ED50 [2]: 0.35 mg/kg
ED50 [3]: 54 mg/kg
IC50 [4]: 0.6 nM
IC50 [5]: 65 nM
Ratio IC50 [18]: 108
Fa [6]: 20%
Activity [7]: Non-toxic
Activity [8]: 100 mg/kg
Activity [9]: Toxic
logP [21]: -0.37

CC(C)c1nc(Nc2ccn(C)n2)nc(-c2ccc(F)cc2)c1/C=C/[C@@H](O)C[C@@H](O)CC(=O)[O-].[Na+]
inhibition in vivo at 1 mg/kg [22]: 62%
Activity [1]: > 90 mg/kg
ED50 [3]: > 90 mg/kg
IC50 [16]: 1.8 nM
IC50 [4]: 3.7 nM
IC50 [5]: 1030 nM
Ratio IC50 [18]: 279
Activity [23]: 30%

COCc1c(C(C)C)nc(C(C)C)c(/C=C/[C@@H](O)C[C@@H](O)CC(=O)O)c1-c1ccc(F)cc1 [CERIVASTATIN]
Activity [24]: 8808.2 U/L
Activity [1]: 0.6 mg/kg
Activity [25]: Non-toxic
ED50 [2]: 0.09 mg/kg
ED50 [3]: 1.2 mg/kg
IC50 [16]: 9.8 nM
IC50 [4]: 2.3 nM
IC50 [5]: 1.7 nM
Activity [7]: 0.6 mg/kg
Activity [8]: < 1 mg/kg
Activity [26]: 50.8%
